ChEMBL document CHEMBL4024783, “Alkylated Piperazines and Piperazine-Azole Hybrids as Antifungal Agents” (J Med Chem, 2018)
Values after ≈ are worked out from the molar mass of the structure shown. Active and inactive are the calls of the source. No cut-off for these calls is given here.

Columns and labels:
[1] = system: Candida albicans; assay: Inhibition of 14alpha-demethylase in Candida albicans ATCC 10231 assessed as eburicol levels at 0.12 ug/mL by GC-MS analysis; parameters: scale not given: the % may be the effect or the level left
Method in brief: (§1)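 Sterols were extracted from treated C. albicans ATCC 10231 (strain A) cells and profiled by GC-MS. Each sterol (lanosterol, ergosterol, eburicol, 14α-methyl ergosta-8,24(28)-diene-3β,6α-diol) is reported as a percentage of the sterol composition. A DMSO-treated culture served as the no-drug comparison.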

[2] = system: Pichia kudriavzevii; assay: Antifungal activity against Candida krusei ATCC 6258 after 48 hrs by broth dilution method; assay type: functional
Method in brief: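 Yeasts tested per CLSI M27-A3 with minor changes. An overnight YPD culture (35 °C, 200 rpm) was adjusted to OD600 0.12 and diluted in MOPS-buffered RPMI 1640 (pH 7.0) to a final 1–2 × 10^3 CFU/mL. Compounds 0.015–31.3 µg/mL, DMSO <1.25%.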

[3] = system: Candida albicans; assay: Antifungal activity against itraconazole and fluconazole susceptible Candida albicans ATCC MYA-2876 after 48 hrs by broth dilution method; assay type: functional
[4] = system: Aspergillus nidulans; assay: Antifungal activity against Aspergillus nidulans ATCC 38163 after 48 hrs by broth dilution method; assay type: functional
Method in brief: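 A. nidulans run per CLSI M38-A2. PDA spores were filtered through glass wool and counted by hemocytometer. Test range 0.03–31.3 µg/mL in MOPS-buffered RPMI 1640 (pH 7.0), final 5 × 10^5 CFU/mL.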

[5] = system: Candida albicans; assay: Antifungal activity against itraconazole and fluconazole resistant Candida albicans ATCC MYA-1003 after 48 hrs by broth dilution method; assay type: functional
Method in brief: (§2)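 CLSI M27-A3 broth microdilution with minor modifications. Overnight YPD culture grown at 35 °C, 200 rpm, adjusted to OD600 0.12, diluted in RPMI 1640 buffered to pH 7.0 with 0.165 M MOPS to a final 1–2 × 10^3 CFU/mL. Test compounds at 0.015–31.3 µg/mL, 48 h at 35 °C, DMSO <1.25%. […] Triplicate.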

[6] = system: Candida albicans; assay: Inhibition of 14alpha-demethylase in Candida albicans ATCC 10231 assessed as ergosterol levels at 0.12 ug/mL by GC-MS analysis; parameters: scale not given: the % may be the effect or the level left; method in brief: as §1
[7] = system: Candida albicans; assay: Antifungal activity against itraconazole and fluconazole susceptible Candida albicans ATCC MYA-2310 after 48 hrs by broth dilution method; assay type: functional
[8] = system: Candida albicans; assay: Inhibition of 14alpha-demethylase in Candida albicans ATCC 10231 assessed as total sterol levels at 0.12 ug/mL by GC-MS analysis; parameters: scale not given: the % may be the effect or the level left
[9] = system: Candida albicans; assay: Inhibition of 14alpha-demethylase in Candida albicans ATCC 10231 assessed as 14alpha-methyl ergosta-8,24(28)-dien-3beta,6alpha-diol levels at 0.12 ug/mL by GC-MS analysis; parameters: scale not given: the % may be the effect or the level left; method in brief: as §1
[10] = system: Aspergillus nidulans; assay: Antifungal activity against Aspergillus nidulans ATCC 38163 after 48 hrs in the presence of 10% FBS by broth dilution method; assay type: functional; conditions: ATCC 38163, 48 h
[11] = system: Candida albicans; assay: Antifungal activity against itraconazole and fluconazole resistant Candida albicans ATCC 90819 after 48 hrs by broth dilution method; assay type: functional; method in brief: as §2
[12] = system: Candida parapsilosis; assay: Antifungal activity against Candida parapsilosis ATCC 22019 after 48 hrs in the presence of 10% FBS by broth dilution method; assay type: functional; conditions: Lodderomyces parapsilosis, ATCC 22019, 48 h
[13] = system: Aspergillus terreus; assay: Antifungal activity against Aspergillus terreus ATCC MYA-3633 after 48 hrs by broth dilution method; assay type: functional
Method in brief: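 Molds tested per CLSI M38-A2. Spores were harvested from sporulating PDA cultures by filtering through glass wool and counted on a hemocytometer. Serial dilutions (0.03–31.3 µg/mL) were made in RPMI 1640 buffered to pH 7.0 with 0.165 M MOPS, final inoculum 5 × 10^5 CFU/mL.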

[14] = system: Candida albicans; assay: Inhibition of 14alpha-demethylase in Candida albicans ATCC 10231 assessed as lanosterol levels at 0.12 ug/mL by GC-MS analysis; parameters: scale not given: the % may be the effect or the level left; method in brief: as §1
[15] = system: Candida albicans; assay: Fungistatic activity against Candida albicans ATCC 10231 at 1 to 4 times MIC incubated for 24 hrs by time kill assay; assay type: functional
Method in brief: (§3)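 Overnight YPD cultures diluted in RPMI 1640 to an inoculum of 1–4 × 10^5 CFU/mL. […] Final volume 4 mL, 35 °C, 200 rpm, 24 h. Sampled at 0, 3, 6, 9, 12 and 24 h, serially diluted and plated on PDA. Colonies counted after 48 h (24 h for strain A). Detection limit 100 CFU/mL. Duplicate.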

[16] = system: Nakaseomyces glabratus; assay: Fungistatic activity against Candida glabrata ATCC 2001 at 4 times MIC incubated for 24 hrs by time kill assay; assay type: functional; conditions: CBS 138; method in brief: as §3
[17] = system: Candida albicans; assay: Antifungal activity against Candida albicans ATCC 64124 after 48 hrs by broth dilution method; assay type: functional; method in brief: as §2
[18] = system: Candida albicans; assay: Antifungal activity against itraconazole and fluconazole resistant Candida albicans ATCC MYA-1237 after 48 hrs by broth dilution method; assay type: functional; method in brief: as §2
[19] = system: Candida albicans; assay: Antibiofilm activity against voriconazole resistant Candida albicans ATCC 64124 sessile cells incubated for 24 hrs by XTT reduction assay; assay type: functional; conditions: ATCC 64124, 24 h
Method in brief: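 Strain B grown overnight in YPD broth at 35 °C, diluted to OD600 0.1 (~10^6 CFU/mL), then grown statically for 24 h at 37 °C to form biofilm. Washed with PBS, then drug in RPMI 1640 at 0.12–62.5 µg/mL for 24 h at 37 °C. Read-out: XTT 0.5 mg/mL with menadione 1 µM, 2 h, A490. SMIC50/SMIC80 are 50%/80% decreases versus drug-free biofilm. Duplicate.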

[20] = system: Nakaseomyces glabratus; assay: Antifungal activity against Candida glabrata ATCC 2001 after 48 hrs by broth dilution method; assay type: functional, CBS 138
[21] = system: Candida parapsilosis; assay: Fungistatic activity against Candida parapsilosis ATCC 22019 at 1 to 4 times MIC incubated for 24 hrs by time kill assay; assay type: functional; method in brief: as §3
[22] = system: Candida parapsilosis; assay: Antifungal activity against Candida parapsilosis ATCC 22019 after 48 hrs by broth dilution method; assay type: functional
[23] = Solubility of the compound in DMSO; assay type: physicochemical
[24] = system: Candida albicans; assay: Antifungal activity against Candida albicans ATCC 10231 at 7.8 ug/mL incubated for 1 hr by propidium iodide staining-based fluorescence microscopic method; assay type: functional
Method in brief: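 C. albicans ATCC 10231 grown overnight in YPD broth at 35 °C with shaking at 200 rpm, then transferred to RPMI 1640. Cells were exposed to drug and stained with propidium iodide, which enters only cells with compromised membranes. Uptake was judged by fluorescence microscopy against an untreated control.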

[25] = system: Candida albicans; assay: Inhibition of 14alpha-demethylase in Candida albicans ATCC 10231 assessed as ergosterol levels at […] by GC-MS analysis; parameters: scale not given: the % may be the effect or the level left
[26] = system: Candida albicans; assay: Inhibition of 14alpha-demethylase in Candida albicans ATCC 10231 assessed as 14alpha-methyl ergosta-8,24(28)-dien-3beta,6alpha-diol levels at […] by GC-MS analysis; parameters: scale not given: the % may be the effect or the level left
[27] = Aqueous solubility of the compound; assay type: physicochemical; conditions: buffer

C[C@@H](c1ncncc1F)[C@](O)(Cn1cncn1)c1ccc(F)cc1F [VORICONAZOLE]
Activity [1]: 2.14% | MIC=<50 [2]: 0.34 µM (≈ 0.119 µg/mL) | MIC=<50 [3]: 5.6 µM (≈ 1.96 µg/mL) | MIC=<50 [4]: 0.34 µM (≈ 0.119 µg/mL) | MIC=<50 [5]: 5.6 µM (≈ 1.96 µg/mL) | Activity [6]: 64.9% | MIC=<50 [7]: 2.8 µM (≈ 0.978 µg/mL) | Activity [8]: 1.56 to 2.79% | Activity [9]: 10.1% | MIC [10]: 0.12 µg/mL | MIC=<50 [11]: 5.6 µM (≈ 1.96 µg/mL) | MIC [12]: 0.015 µg/mL | MIC=<50 [13]: 0.34 µM (≈ 0.119 µg/mL) | Activity [14]: 18.5% | Activity [15]: Active | Activity [16]: Active | MIC=<50 [17]: 11.2 µM (≈ 3.91 µg/mL) | MIC=<50 [18]: 22.3 µM (≈ 7.79 µg/mL) | MIC50 [19]: 62.5 µg/mL (≈ 179 µM) | MIC80 [19]: 62.5 µg/mL (≈ 179 µM) | MIC=<50 [20]: 0.17 µM (≈ 0.0594 µg/mL) | Activity [21]: Active | MIC=<50 [22]: <0.06 µM

OC(Cn1cncn1)(Cn1cncn1)c1ccc(F)cc1F [FLUCONAZOLE]
MIC=<50 [2]: >102.2 µM | MIC=<50 [3]: 50.9 µM (≈ 15.6 µg/mL) | solubility [23]: Soluble | Activity [24]: inactive | MIC=<50 [7]: >408.1 µM | Activity [25]: 95.9% | MIC=<50 [11]: >408.1 µM | Activity [26]: 4.1% | solubility [27]: Soluble | MIC=<50 [17]: >408.1 µM | MIC=<50 [20]: >102.2 µM | MIC=<50 [22]: 6.4 µM (≈ 1.96 µg/mL)
